Data reported in publication PMC7004090 (Clinical Pharmacology in Drug Development, 2019).
Like-named read-outs stand apart in the source and are kept apart here.

How the values were obtained:
[1] = Plasma teriparatide acetate pharmacokinetics after subcutaneous injection; format: in vivo, human
How it was run: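 Vials were reconstituted in saline at use. 28.2 μg was given sc into the abdomen; 56.5 μg sc into the upper arm, in Cohort 1 with saline at the other site. Plasma was drawn pre-dose and at 0.25–6 h post-dose on days 1 and 36, frozen, and assayed centrally by IRMA (LLOQ 21.46 pg/mL). Noncompartmental parameters; values below LLOQ set to zero for means; arithmetic mean ± SD.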

[2] = system: bone turnover markers (P1NP, OC, serum NTX, CTX, urine NTX); assay: Changes in trough values of bone turnover markers; format: in vivo, human; details: for GMRs (trough to baseline) of serum P1NP and serum OC: 6 weeks, then steady until day 43; for GMRs (trough to baseline) of serum NTX, serum CTX, and urine NTX: after the 6-week treatments
How it was run: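 Healthy postmenopausal women received sc synthetic human PTH 1-34 or saline placebo for 6 weeks. Markers were sampled pre-dose on days 1, 8, 15, 22, 29 and 36 and on day 43. Serum P1NP and CTX were measured by ECLIA, OC by IRMA, serum and urine NTX by ELISA; CTX only on days 1, 8, 29 and 43. Samples were assayed centrally. GMR of log-transformed trough to baseline, with 95% CI, by ANOVA per group.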

[3] = system: healthy Japanese postmenopausal women; assay: Safety: incidence of adverse events; format: in vivo, human; details: 6 weeks, n = 20
How it was run: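 Randomized, single-blind, saline placebo-controlled trial in healthy Japanese postmenopausal women, with sc dosing for 6 weeks. Adverse events came from self-report, interviews or other tests, with onset, severity, seriousness, outcome and drug relationship recorded. Coding used MedDRA v17.1 preferred terms. Vital signs, 12-lead ECG, haematology, blood biochemistry and urinalysis were also monitored.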

[4] = system: patients with osteoporosis; details: TOWER trial, once-weekly 56.5 μg, cited from earlier work
[5] = system: subjects in the safety assessment population; details: 24-month open-label once-weekly trial, cited from earlier work
[6] = system: subjects of phase 2b trial; details: cited from earlier work
[7] = subjects with severe renal impairment (eGFR 15.0–29.9 mL/min/1.73 m^2); cited from earlier work
[8] = Cohort 1 BIW: 28.2 μg twice weekly sc, intervals 3, 4 days
[9] = Cohort 1 QW: 56.5 μg once weekly sc
[10] = Cohort 2 BIW: 28.2 μg twice weekly sc, intervals 2, 5 days
[11] = Cohort 3 BIW: 28.2 μg twice weekly sc, intervals 1, 6 days

**Q.** Which results are given for CC[C@H](C)[C@H](NC(=O)[C@H](CCC(=O)O)NC(=O)[C@H](CO)NC(=O)[C@@H](NC(=O)[C@@H](N)CO)C(C)C)C(=O)N[C@@H](CCC(N)=O)C(=O)N[C@@H](CC(C)C)C(=O)N[C@@H](CCSC)C(=O)N[C@@H](Cc1cnc[nH]1)C(=O)N[C@@H](CC(N)=O)C(=O)N[C@@H](CC(C)C)C(=O)NCC(=O)N[C@@H](CCCCN)C(=O)N[C@@H](Cc1cnc[nH]1)C(=O)N[C@@H](CC(C)C)C(=O)N[C@@H](CC(N)=O)C(=O)N[C@@H](CO)C(=O)N[C@@H](CCSC)C(=O)N[C@@H](CCC(=O)O)C(=O)N[C@@H](CCCN=C(N)N)C(=O)N[C@H](C(=O)N[C@@H](CCC(=O)O)C(=O)N[C@@H](Cc1c[nH]c2ccccc12)C(=O)N[C@@H](CC(C)C)C(=O)N[C@@H](CCCN=C(N)N)C(=O)N[C@@H](CCCCN)C(=O)N[C@@H](CCCCN)C(=O)N[C@@H](CC(C)C)C(=O)N[C@@H](CCC(N)=O)C(=O)N[C@@H](CC(=O)O)C(=O)N[C@H](C(=O)N[C@@H](Cc1cnc[nH]1)C(=O)N[C@@H](CC(N)=O)C(=O)N[C@@H](Cc1ccccc1)C(=O)O)C(C)C)C(C)C [teriparatide]?
**A.** Tmax ([1]; human, plasma, sc, 28.2 ug): ≤ 60 min; half-life ([1]; human, plasma, sc, 28.2 ug): 44.3 ± 6.12 min; accumulation of teriparatide acetate in plasma ([1]; multiple dosing of once-weekly 56.5 μg, 6 weeks): no accumulation; AUCinf and Cmax relative to the once-weekly 56.5-μg group ([1]; twice-weekly 28.2-μg groups): approximately half; accumulation in the plasma ([1]; twice-weekly 28.2-μg injection treatment, regardless of dosing intervals, 6 weeks): not observed; GMRs (trough to baseline) of serum P1NP and serum OC ([2]; all 3 twice-weekly 28.2-μg groups): similarly increased to day 29 or day 36; GMRs (trough to baseline) of serum NTX, serum CTX, and urine NTX ([2]; all twice-weekly 28.2-μg groups): did not increase; GMRs (trough to baseline) of serum P1NP and serum OC ([2]; once-weekly 56.5-μg group): similarly increased to day 29 or day 36; GMRs (trough to baseline) of serum NTX, serum CTX, and urine NTX ([2]; once-weekly 56.5-μg group): did not increase; Abdominal pain [3, 8]: 0 (0.0) number of subjects (%); Adverse events, Total [3, 8]: 12 (60.0) number of subjects (%); Alanine aminotransferase increased [3, 8]: 0 (0.0) number of subjects (%); Arthralgia [3, 8]: 0 (0.0) number of subjects (%); Aspartate aminotransferase increased [3, 8]: 0 (0.0) number of subjects (%); Blood pressure decreased [3, 8]: 0 (0.0) number of subjects (%); Chest discomfort [3, 8]: 0 (0.0) number of subjects (%); Constipation [3, 8]: 0 (0.0) number of subjects (%); Dizziness [3, 8]: 1 (5.0) number of subjects (%); Dyspepsia [3, 8]: 1 (5.0) number of subjects (%); Feeling abnormal [3, 8]: 0 (0.0) number of subjects (%); Fractured coccyx [3, 8]: 1 (5.0) number of subjects (%); Gamma-glutamyltransferase increased [3, 8]: 0 (0.0) number of subjects (%); Headache [3, 8]: 5 (25.0) number of subjects (%); Injection site erythema [3, 8]: 2 (10.0) number of subjects (%); Malaise [3, 8]: 2 (10.0) number of subjects (%); Nasopharyngitis [3, 8]: 0 (0.0) number of subjects (%); Nausea [3, 8]: 9 (45.0) number of subjects (%); Pruritus [3, 8]: 0 (0.0) number of subjects (%); Rash [3, 8]: 0 (0.0) number of subjects (%); Somnolence [3, 8]: 0 (0.0) number of subjects (%); Vomiting [3, 8]: 4 (20.0) number of subjects (%); Abdominal pain [3, 9]: 0 (0.0) number of subjects (%); Adverse events, Total [3, 9]: 18 (90.0) number of subjects (%); Alanine aminotransferase increased [3, 9]: 2 (10.0) number of subjects (%); Arthralgia [3, 9]: 1 (5.0) number of subjects (%); Aspartate aminotransferase increased [3, 9]: 1 (5.0) number of subjects (%); Blood pressure decreased [3, 9]: 1 (5.0) number of subjects (%); Chest discomfort [3, 9]: 0 (0.0) number of subjects (%); Constipation [3, 9]: 1 (5.0) number of subjects (%); Dizziness [3, 9]: 3 (15.0) number of subjects (%); Dyspepsia [3, 9]: 0 (0.0) number of subjects (%); Feeling abnormal [3, 9]: 0 (0.0) number of subjects (%); Fractured coccyx [3, 9]: 0 (0.0) number of subjects (%); Gamma-glutamyltransferase increased [3, 9]: 1 (5.0) number of subjects (%); Headache [3, 9]: 15 (75.0) number of subjects (%); Injection site erythema [3, 9]: 2 (10.0) number of subjects (%); Malaise [3, 9]: 4 (20.0) number of subjects (%); Nasopharyngitis [3, 9]: 0 (0.0) number of subjects (%); Nausea [3, 9]: 18 (90.0) number of subjects (%); Pruritus [3, 9]: 0 (0.0) number of subjects (%); Rash [3, 9]: 0 (0.0) number of subjects (%); Somnolence [3, 9]: 1 (5.0) number of subjects (%); Vomiting [3, 9]: 14 (70.0) number of subjects (%); Abdominal pain [3, 10]: 1 (5.0) number of subjects (%); Adverse events, Total [3, 10]: 12 (60.0) number of subjects (%); Alanine aminotransferase increased [3, 10]: 0 (0.0) number of subjects (%); Arthralgia [3, 10]: 0 (0.0) number of subjects (%); Aspartate aminotransferase increased [3, 10]: 0 (0.0) number of subjects (%); Blood pressure decreased [3, 10]: 0 (0.0) number of subjects (%); Chest discomfort [3, 10]: 1 (5.0) number of subjects (%); Constipation [3, 10]: 0 (0.0) number of subjects (%); Dizziness [3, 10]: 0 (0.0) number of subjects (%); Dyspepsia [3, 10]: 0 (0.0) number of subjects (%); Feeling abnormal [3, 10]: 1 (5.0) number of subjects (%); Fractured coccyx [3, 10]: 0 (0.0) number of subjects (%); Gamma-glutamyltransferase increased [3, 10]: 0 (0.0) number of subjects (%); Headache [3, 10]: 4 (20.0) number of subjects (%); Injection site erythema [3, 10]: 3 (15.0) number of subjects (%); Malaise [3, 10]: 0 (0.0) number of subjects (%); Nasopharyngitis [3, 10]: 1 (5.0) number of subjects (%); Nausea [3, 10]: 10 (50.0) number of subjects (%); Pruritus [3, 10]: 0 (0.0) number of subjects (%); Rash [3, 10]: 0 (0.0) number of subjects (%); Somnolence [3, 10]: 0 (0.0) number of subjects (%); Vomiting [3, 10]: 5 (25.0) number of subjects (%); Abdominal pain [3, 11]: 0 (0.0) number of subjects (%); Adverse events, Total [3, 11]: 16 (80.0) number of subjects (%); Alanine aminotransferase increased [3, 11]: 0 (0.0) number of subjects (%); Arthralgia [3, 11]: 0 (0.0) number of subjects (%); Aspartate aminotransferase increased [3, 11]: 0 (0.0) number of subjects (%); Blood pressure decreased [3, 11]: 0 (0.0) number of subjects (%); Chest discomfort [3, 11]: 0 (0.0) number of subjects (%); Constipation [3, 11]: 0 (0.0) number of subjects (%); Dizziness [3, 11]: 0 (0.0) number of subjects (%); Dyspepsia [3, 11]: 0 (0.0) number of subjects (%); Feeling abnormal [3, 11]: 0 (0.0) number of subjects (%); Fractured coccyx [3, 11]: 0 (0.0) number of subjects (%); Gamma-glutamyltransferase increased [3, 11]: 0 (0.0) number of subjects (%); Headache [3, 11]: 6 (30.0) number of subjects (%); Injection site erythema [3, 11]: 13 (65.0) number of subjects (%); Malaise [3, 11]: 0 (0.0) number of subjects (%); Nasopharyngitis [3, 11]: 0 (0.0) number of subjects (%); Nausea [3, 11]: 10 (50.0) number of subjects (%); Pruritus [3, 11]: 1 (5.0) number of subjects (%); Rash [3, 11]: 1 (5.0) number of subjects (%); Somnolence [3, 11]: 0 (0.0) number of subjects (%); Vomiting [3, 11]: 6 (30.0) number of subjects (%); adverse events, subjects affected ([4]; 271 of 290 subjects): 93.4%; Malaise ([4]; n = 21 of 290): 7.2%; abdominal discomfort ([4]; n = 22 of 290): 7.6%; Vomiting ([4]; n = 33 of 290): 11.4%; Headache ([4]; n = 39 of 290): 13.4%; Nausea ([4]; n = 59 of 290): 20.3%; adverse events, subjects affected ([5]; 181 of 189 subjects): 95.8%; abdominal discomfort ([5]; n = 25 of 189): 13.2%; Malaise ([5]; n = 33 of 189): 17.5%; Headache ([5]; n = 37 of 189): 19.6%; Vomiting ([5]; n = 42 of 189): 22.2%; Nausea ([5]; n = 69 of 189): 36.5%; Incidence of adverse events ([6]; once-weekly 14.1-μg dosing group, 14 of 73 subjects): 19.2%; frequency of nausea ([6]; once-weekly 14.1-μg group, 4 of 73 patients): 5.5%; Incidence of adverse events ([6]; once-weekly 28.2-μg dosing group, 14 of 75): 18.7%; frequency of nausea ([6]; once-weekly 28.2-μg group, 7 of 75): 9.3%; Incidence of adverse events ([6]; once-weekly 56.5-μg dosing group, 30 of 72): 41.7%; frequency of nausea ([6]; once-weekly 56.5-μg group, 15 of 72): 20.8%; elimination half-life [7]: significantly prolonged
